In the library only some 2.6% were active in any assay of this set; here they are far more common.
IMP-1 inhibitor – blocks Pseudomonas aeruginosa IMP-1 metallo-beta-lactamase; inhibition, % at 5.6 µM; purified IMP-1, nitrocefin hydrolysis, epi-absorbance fluorescence; hit rate 0.45% among 290,000;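 active = inhibition above the mean plus 3 SD of all compounds in the same screening run, cut at about 4.5% in these data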;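 note: 0% = IMP-1 with DMSO and 100% = DMSO wells lacking enzyme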
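System: Purified recombinant IMP-1 metallo-beta-lactamase enzyme | Measured by: Fluorescence quenching readout, ex 480/em 530 nm | Replication: Singlicate | Incubation: 15 min preincubation plus 25 min reaction at 25 °C | Evaluation: Percent inhibition from optical density relative to buffer-blank wells | Benchmarks: DMSO with and without IMP-1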
RanGTP-Impb inh – inhibitors of RanGTP-importin-beta interaction, primary screen, biochemical, FRET, CFP-Ran, YFP-importin-beta, homogeneous; cell-free CFP-Ran/YFP-importin-beta FRET ratio; inhibition, % (concentration not given with the values); hit rate 1.1% among 300,000; AID 2216;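 active = more than half of the replicate wells show a fall in the fluorescence ratio signal beyond about 16%, limit read from the data, passing the limit was not always enough; inconclusive = exactly half of the replicate wells pass the set limit; inactive = fewer than half of replicates pass the limit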;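 note: 0% = DMSO wells and 100% = Ran loaded with GDP instead of GTP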
Runt-SMMHC FRET – Runt domain-CBFb-SMMHC interaction inhibition; Q01196+Q13951; Cerulean-Runt/Venus-CBFb-SMMHC FRET ratio 530/480, 1 h; inhibition, % at 20 µM; hit rate 0.74% among 220,000; AID 1434;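 active = mean inhibition across duplicate retests at 20 µM reaching about 50%, limit read from the data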;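 note: 0% = DMSO wells and 100% = wells with excess untagged CBFb-SMMHC; inhibitors lower the FRET ratio by blocking Runt binding to CBFb-SMMHC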
Target sequence (Q01196 whole entry, looked up, the tested form may be a part): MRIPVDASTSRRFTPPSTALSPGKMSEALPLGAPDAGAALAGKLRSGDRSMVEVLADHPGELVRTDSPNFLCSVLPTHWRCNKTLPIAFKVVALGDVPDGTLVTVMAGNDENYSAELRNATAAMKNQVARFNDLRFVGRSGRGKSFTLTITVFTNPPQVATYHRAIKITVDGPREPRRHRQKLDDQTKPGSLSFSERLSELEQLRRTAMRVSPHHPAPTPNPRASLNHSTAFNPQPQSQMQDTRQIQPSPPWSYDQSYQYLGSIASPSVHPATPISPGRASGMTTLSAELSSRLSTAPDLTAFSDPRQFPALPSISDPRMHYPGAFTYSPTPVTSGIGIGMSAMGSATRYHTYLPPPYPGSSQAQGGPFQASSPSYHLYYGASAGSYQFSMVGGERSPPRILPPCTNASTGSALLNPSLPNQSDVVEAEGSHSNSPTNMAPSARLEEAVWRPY
Target sequence (Q13951 whole entry, looked up, the tested form may be a part): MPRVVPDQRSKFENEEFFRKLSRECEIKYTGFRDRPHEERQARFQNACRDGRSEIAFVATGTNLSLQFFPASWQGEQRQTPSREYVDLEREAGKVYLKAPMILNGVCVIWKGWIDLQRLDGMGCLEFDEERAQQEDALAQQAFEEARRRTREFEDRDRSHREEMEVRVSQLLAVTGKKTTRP
VIM-2 inh – blocks Pseudomonas aeruginosa VIM-2 metallo-beta-lactamase | purified VIM-2, nitrocefin hydrolysis, epi-absorbance fluorescence | inhibition, % at 5.6 µM | hit rate 0.89% among 290,000 | AID 1527;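 active = inhibition above the mean of all tested compounds plus 3 SD, cutoff set per screening run, cut at about 7.5% in these data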;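 note: red hydrolysis product quenches plate fluorescence so inhibitors raise well fluorescence; 0% = enzyme with DMSO and 100% = DMSO without enzyme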
Runt-CBFb FRET – blocks binding of human RUNX1 Runt domain to CBFb; Q01196+Q13951; hit rate 0.46% among 220,000; inhibition, % at 20 µM; Cerulean-Runt/Venus-CBFb FRET ratio 530/480, 1 h;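 active = inhibition over about 50% at 20 µM in the single-dose screen, limit read from the data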;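 note: 0% = DMSO wells and 100% = excess unlabeled CBFb competitor control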
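Assay system: Cerulean-Runt domain / Medium: Tris 50 mM pH 7.5, KCl, K2SO4, 0.01% BSA / Timing: protein complex preformed 1 h, compound exposure 1 h, room temperature, dark / Measured by: FRET, excitation 422 nm, emission at 530 and 480 nm / Evaluation: loss of energy transfer signal / Control set: 5 µM unlabeled CBFb as full-inhibition high control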
Numbers without * were called inactive; ? = inconclusive; · = not tested or not shown.

SMILES	IMP-1 inhibitor	RanGTP-Impb inh	Runt-SMMHC FRET	VIM-2 inh	Runt-CBFb FRET
O=C(c1cnc2n(c1=O)CCS2)N1CCN(C(c2ccccc2)c2ccc(Cl)cc2)CC1 (stereo not drawn)	5.9*	-4	-4	1	-18
O=C(O)C1=C(C(=O)Nc2cc(C(F)(F)F)ccc2Cl)CCCC1	9.9*	5	-40	4	-1
O=C(O)C(=O)/C(=C\c1ccccc1)c1ccc2ccccc2n1	0	31*	52*	0	7
CCC(C)n1c(NC(=O)c2ccccc2)c(C#N)c2nc3ccccc3nc21 (stereo not drawn)	-3	21*	66*	-5	16
COC(=O)C1=COC(C)C2CN3CCc4c([nH]c5ccccc45)C3CC12 (stereo not drawn)	-2	122*	46	-1	11
Cc1cccc(C)c1NC(=O)CN(C)C(=O)c1ccc2nc[nH]c2c1	·	-1	·	·	·
CCOC(=O)c1cc(C)[nH]c(=O)c1C#N	-2	8	56*	-3	26
CCC(NS(=O)(=O)c1ccc(C)cc1)C(=O)N1CCOCCOCCOCCOCC1 (stereo not drawn)	-3	?	·	-4	·
CCc1ccc(CNC(=O)C2CCCN(S(=O)(=O)N(CC)c3ccccc3)C2)cc1 (stereo not drawn)	-3	-1	·	-1	·
COc1cc(OC)c(C2CC(=O)N3CN(c4ccccc4C)CSC3=C2C#N)cc1OC (stereo not drawn)	-2	-64	67*	-2	41
O=S(=O)(c1ccc(F)cc1)N1CCC(N2CCCCCC2)CC1	-1	2	5	0	-2
Cc1ccc(/C=C2\Oc3c(ccc(O)c3CN3CCN(C)CC3)C2=O)cc1	1	22*	90*	9.5*	3
COc1cccc(NC(=O)C2CCN(C(=O)[C@@H]3Cc4ccccc4CN3)CC2)c1	-2	0	·	-1	·
COc1ccc(-c2csc(Nc3cccnc3)n2)cc1OC	-2	0	1	12*	-1
CC1CCCN(CCCN2C(=O)C3C(C(=O)Nc4cccc(Cl)c4)C4C=CC3(O4)C2C(=O)NC2CCCCC2)C1 (stereo not drawn)	-1	-1	·	-1	·
CCOC(=O)c1cc2c(=O)n3ccccc3nc2n(C(C)C)c1=NC(=O)c1ccncc1	-3	85*	170*	3	92*
Cc1cc2ncn(C(=O)c3ccc(F)cc3)c2cc1C	-3	-4	·	-1	·
CCn1nc(NC(=O)c2ccco2)c2cc3ccccc3nc21	-3	30*	10	0	9
CCn1c(=O)c(CCC(=O)NCCN2CCOCC2)c(C)c2c(C)nn(-c3cccc(C)c3)c21	-2	4	·	6	·
COc1ccc(NC(=O)c2cnn(-c3ccccc3)c2C)cc1OC	0	-5	·	-1	·
C=CCOc1ccc(CN(C)C(=O)CNC(=O)c2ccc(-c3ccccc3)cc2)cc1	2	0	·	1	·
CN1CCN(CCCNC(=O)c2ccc(CSCc3cccc(Cl)c3)o2)CC1	6.8*	-3	0	0	0
COc1ccc(CCNC(=O)Cn2nnc(C(=O)Nc3cccc(C)c3C)c2N)cc1OC	-3	7	·	-2	·
CC(C)(C)c1cc(/C=N/NC(=O)Cc2nc3ccccc3[nH]2)cc(C(C)(C)C)c1O	-5	39*	30	-4	13
N=C1/C(=C/c2coc3ccccc3c2=O)C(=O)N=C2SC(c3ccco3)=NN12	6.8*	-32	-4	-1	-2
SMILES	IMP-1 inhibitor	RanGTP-Impb inh	Runt-SMMHC FRET	VIM-2 inh	Runt-CBFb FRET
COc1ccc2oc(=O)c(C(=O)NCC3CCCO3)cc2c1 (stereo not drawn)	0	9	23	-2	12
CCc1nc(SCC(=O)c2ccc3c(c2)OCCO3)c2ccccc2n1	-2	12	56*	2	29
Cc1c(OCC(=O)N2CCC(C(=O)O)CC2)ccc2c3c(c(=O)oc12)CCC3	-3	2	·	9.9*	·
COc1ccc(OCC(=O)N2N=C(C(F)F)CC2(O)C(F)F)cc1 (stereo not drawn)	-2	2	-4	-1	-2
O=C(O)[C@H]1CCCC[C@H]1C(=O)Nc1ccc(S(=O)(=O)N2CCOCC2)cc1	-2	17*	·	0	·
CC1=NOC(=O)/C1=C\c1ccc(-c2cccc(Cl)c2)o1	-2	3	55*	-2	21
O=C(CN1CCCCCC1)Nc1ccc(Cl)cn1	1	4	·	0	·
Cc1cc(SCC(=O)Nc2c(C)n(C)n(-c3ccccc3)c2=O)nc2ccccc12	-3	3	·	-1	·
